Test results: BindingDB's records for doi:10.1021/jm000452m (Abbott Laboratories, 2001)

Experiments:
[1] = molecular target: Intercellular adhesion molecule 1 (Homo sapiens, UniProt P05362); assay: In vitro potency against TNF alpha induced expression of intercellular adhesion molecule-1 on human vascular endothelial cells using CAM ELISA assay
Outline: (§1)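 Surface E-selectin, ICAM-1 or VCAM-1 was detected with mouse monoclonal primary antibody (overnight, 4 °C), then HRP anti-mouse IgG and OPD, with absorbance read at 490 nm. IC50 from triplicates; SEM across repeat triplicate runs.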

[2] = molecular target: T1, Vascular cell adhesion protein 1 (Homo sapiens, UniProt P19320); assay: In vitro potency against TNF alpha induced expression of VCAM-1 on human vascular endothelial cells using CAM ELISA assay; outline: as §1
T1 sequence (P19320 whole entry): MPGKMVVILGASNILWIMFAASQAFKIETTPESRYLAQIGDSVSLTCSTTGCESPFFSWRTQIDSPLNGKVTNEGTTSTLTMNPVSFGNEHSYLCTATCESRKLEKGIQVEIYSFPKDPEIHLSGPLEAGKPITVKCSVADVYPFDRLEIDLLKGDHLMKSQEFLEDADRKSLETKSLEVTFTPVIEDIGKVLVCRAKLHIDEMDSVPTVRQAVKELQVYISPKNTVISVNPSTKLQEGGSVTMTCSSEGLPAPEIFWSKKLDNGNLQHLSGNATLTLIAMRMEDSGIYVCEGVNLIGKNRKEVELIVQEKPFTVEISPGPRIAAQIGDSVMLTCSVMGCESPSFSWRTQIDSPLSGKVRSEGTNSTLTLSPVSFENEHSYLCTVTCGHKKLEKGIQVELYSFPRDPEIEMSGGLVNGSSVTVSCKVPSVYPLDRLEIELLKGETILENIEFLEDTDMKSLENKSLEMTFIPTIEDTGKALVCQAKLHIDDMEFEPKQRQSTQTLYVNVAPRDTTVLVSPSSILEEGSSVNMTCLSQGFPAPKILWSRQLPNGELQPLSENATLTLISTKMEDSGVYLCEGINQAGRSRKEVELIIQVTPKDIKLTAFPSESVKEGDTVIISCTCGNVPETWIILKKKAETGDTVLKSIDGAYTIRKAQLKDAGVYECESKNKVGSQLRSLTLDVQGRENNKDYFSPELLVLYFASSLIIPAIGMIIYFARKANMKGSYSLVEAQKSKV

E-selectin = molecular target: T2, E-selectin (Homo sapiens, UniProt P16581); assay: In vitro potency against TNF alpha induced expression of Selectin E on human vascular endothelial cells using CAM ELISA assay; outline: as §1
T2 sequence (P16581 whole entry): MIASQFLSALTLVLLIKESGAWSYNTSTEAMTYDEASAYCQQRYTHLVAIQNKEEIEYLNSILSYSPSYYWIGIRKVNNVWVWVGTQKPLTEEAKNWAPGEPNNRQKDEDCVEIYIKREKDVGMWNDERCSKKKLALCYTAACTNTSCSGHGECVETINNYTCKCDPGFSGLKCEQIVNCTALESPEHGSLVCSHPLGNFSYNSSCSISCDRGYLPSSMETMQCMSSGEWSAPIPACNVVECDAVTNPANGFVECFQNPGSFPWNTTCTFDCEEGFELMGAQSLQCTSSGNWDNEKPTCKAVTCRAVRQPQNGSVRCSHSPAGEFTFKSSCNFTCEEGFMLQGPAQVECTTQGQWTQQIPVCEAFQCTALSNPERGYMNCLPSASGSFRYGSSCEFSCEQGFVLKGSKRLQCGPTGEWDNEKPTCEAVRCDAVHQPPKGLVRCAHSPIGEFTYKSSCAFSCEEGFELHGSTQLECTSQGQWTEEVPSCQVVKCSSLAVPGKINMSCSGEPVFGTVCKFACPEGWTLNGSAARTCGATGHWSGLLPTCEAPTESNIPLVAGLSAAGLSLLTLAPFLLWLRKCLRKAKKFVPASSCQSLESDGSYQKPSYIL

[3] = In vitro potency against TNF alpha induced expression of intercellular adhesion molecule-1 on human vascular endothelial cells using CAM ELISA assay
[4] = In vitro potency against TNF alpha induced expression of Selectin E on human vascular endothelial cells using CAM ELISA assay

Intercellular adhesion molecule 1, sequence (P05362 whole entry): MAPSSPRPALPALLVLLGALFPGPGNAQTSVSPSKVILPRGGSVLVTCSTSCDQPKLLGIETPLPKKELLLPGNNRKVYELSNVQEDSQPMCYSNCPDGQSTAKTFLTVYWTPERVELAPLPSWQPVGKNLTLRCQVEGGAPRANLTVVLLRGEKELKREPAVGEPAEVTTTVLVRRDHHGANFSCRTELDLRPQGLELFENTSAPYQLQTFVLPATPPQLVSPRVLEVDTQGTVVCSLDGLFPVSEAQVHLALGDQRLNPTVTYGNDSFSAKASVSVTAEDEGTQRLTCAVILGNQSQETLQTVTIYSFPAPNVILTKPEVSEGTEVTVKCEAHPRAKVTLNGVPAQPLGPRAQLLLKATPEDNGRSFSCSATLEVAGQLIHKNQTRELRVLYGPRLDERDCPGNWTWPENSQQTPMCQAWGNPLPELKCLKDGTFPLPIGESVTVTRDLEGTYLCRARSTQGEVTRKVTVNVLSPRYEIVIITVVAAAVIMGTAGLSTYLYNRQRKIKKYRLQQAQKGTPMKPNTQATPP

Row | Structure (SMILES) | IC50 [1] [nM] | IC50 [2] [µM] | IC50 (E-selectin) [nM] | IC50 [3] [nM] | IC50 [4] [nM]
1 | Cc1ccc(Sc2cncc3sc(C(C)N=O)cc23)cc1 (centres undefined) [1-(4-p-Tolylsulfanyl-thieno[2,3-c]pyridin-2-yl)-ethanone oxime] | 85 | > 1 | 55 |  | 
2 | Cc1occc1Sc1cncc2sc(C(N)=O)cc12 [4-(2-Methyl-furan-3-ylsulfanyl)-thieno[2,3-c]pyridine-2-carboxylic acid amide] |  | > 1 |  | 570 | 600
3 | NC(=O)c1cc2c(Sc3ccc(Cl)c(Cl)c3)cncc2s1 [4-(3,4-Dichloro-phenylsulfanyl)-thieno[2,3-c]pyridine-2-carboxylic acid amide] |  | > 1 |  | 37 | 100
4 | Cc1ccc(Sc2cncc3sc(C(N)=O)cc23)cc1C [4-(3,4-Dimethyl-phenylsulfanyl)-thieno[2,3-c]pyridine-2-carboxylic acid amide] |  | > 1 |  | 8 | 13
5 | NC(=O)c1cc2c(Sc3ccc(C(F)(F)F)cc3)cncc2s1 [4-(4-Trifluoromethyl-phenylsulfanyl)-thieno[2,3-c]pyridine-2-carboxylic acid amide] |  | > 0.1 |  | 39 | 44
6 | NC(=O)c1cc2c(Sc3ccccn3)cncc2s1 [4-(Pyridin-2-ylsulfanyl)-thieno[2,3-c]pyridine-2-carboxylic acid amide] |  | 65 |  | 2300 | 660
7 | Cc1cccc(Sc2cncc3sc(C(N)=O)cc23)c1 [4-m-Tolylsulfanyl-thieno[2,3-c]pyridine-2-carboxylic acid amide] |  | > 4 |  | 140 | 45
8 | Cc1ccc(Sc2cncc3sc(CN=O)cc23)cc1 [4-p-Tolylsulfanyl-thieno[2,3-c]pyridine-2-carbaldehyde oxime] | 1900 | > 4 | 1500 |  | 
9 | Cc1ccc(Sc2cncc3sc(C(=O)NCCCN4CCOCC4)cc23)cc1 [4-p-Tolylsulfanyl-thieno[2,3-c]pyridine-2-carboxylic acid (3-morpholin-4-yl-propyl)-amide] |  | > 4 |  | > 4000 | > 4000
10 | Cc1ccc(Sc2cncc3sc(C(N)=O)cc23)cc1 [4-p-Tolylsulfanyl-thieno[2,3-c]pyridine-2-carboxylic acid amide] |  | > 1 |  |  | 
11 | Cc1ccc(Sc2cncc3sc(C(=O)NN)cc23)cc1 [4-p-Tolylsulfanyl-thieno[2,3-c]pyridine-2-carboxylic acid hydrazide] |  | 46 |  | 32 | 32
12 | Cc1ccc(Sc2cncc3sc(/C=N/OCC(=O)O)cc23)cc1 [(4-p-Tolylsulfanyl-thieno[2,3-c]pyridin-2-ylmethyleneaminooxy)-acetic acid] |  | > 4 |  | > 4000 | > 4000
13 | CCc1cc2c(NCc3ccccc3)ncnc2s1 [Benzyl-(6-ethyl-thieno[2,3-d]pyrimidin-4-yl)-amine] |  | 59 |  | 56000 | 49000
14 | CCc1cc2c(=O)[nH]cnc2s1 [MLS000029626] |  | > 100 |  | > 100000 | > 100000

Further compounds by falling IC50 [2], results first:

Row | IC50 [1] [nM] | IC50 [2] [µM] | IC50 (E-selectin) [nM] | IC50 [3] [nM] | IC50 [4] [nM] | Structure (SMILES)
15 |  | 19 |  | 160 | 150 | Cc1ccc(Sc2cncc3sc(C(N)=S)cc23)cc1 [4-p-Tolylsulfanyl-thieno[2,3-c]pyridine-2-carbothioic acid amide]
16 |  | 18 |  | > 100000 | 27000 | CCc1cc2c(Cl)ncnc2s1 [4-Chloro-6-ethyl-thieno[2,3-d]pyrimidine]
17 |  | 17 |  | 99000 | 95000 | CCc1cc2c(SCc3ccccc3)ncnc2s1 [4-Benzylsulfanyl-6-ethyl-thieno[2,3-d]pyrimidine]
18 |  | 15 |  | 39000 | 16000 | Cc1ccc(Sc2ccnc3sc(C(N)=O)cc23)cc1 [4-p-Tolylsulfanyl-thieno[2,3-b]pyridine-2-carboxylic acid amide]
19 |  | 3.5 |  | 5000 | 4000 | CCc1cc2c(Sc3nnc(C)s3)ncnc2s1 [6-Ethyl-4-(5-methyl-[1,3,4]thiadiazol-2-ylsulfanyl)-thieno[2,3-d]pyrimidine]
20 |  | 2.5 |  | 6300 | 3000 | CCc1cc2c(Sc3nnc(N)s3)ncnc2s1 [GNF-Pf-1931]
21 |  | 2.1 |  | 1800 | 1700 | Cc1ccc(Sc2cncc3sccc23)cc1 [4-p-Tolylsulfanyl-thieno[2,3-c]pyridine]
22 |  | 0.77 |  | 54 | 43 | Cc1ccc(Sc2cncc3sc(C(N)=O)cc23)c(C)c1 [4-(2,4-Dimethyl-phenylsulfanyl)-thieno[2,3-c]pyridine-2-carboxylic acid amide]
